Numbering of substitutions follows the chain as printed.
Columns and labels:
Type in all cases: biochemical
SpLeuRS T252R = target: T1, SpLeuRS T252R (Streptococcus pneumoniae serotype 4, UniProt Q97SS0, T252R); test: Aminoacylation by SpLeuRS T252R mutant; conditions: 50 μM ZCL039
T1 sequence (Q97SS0 1-833 T252R): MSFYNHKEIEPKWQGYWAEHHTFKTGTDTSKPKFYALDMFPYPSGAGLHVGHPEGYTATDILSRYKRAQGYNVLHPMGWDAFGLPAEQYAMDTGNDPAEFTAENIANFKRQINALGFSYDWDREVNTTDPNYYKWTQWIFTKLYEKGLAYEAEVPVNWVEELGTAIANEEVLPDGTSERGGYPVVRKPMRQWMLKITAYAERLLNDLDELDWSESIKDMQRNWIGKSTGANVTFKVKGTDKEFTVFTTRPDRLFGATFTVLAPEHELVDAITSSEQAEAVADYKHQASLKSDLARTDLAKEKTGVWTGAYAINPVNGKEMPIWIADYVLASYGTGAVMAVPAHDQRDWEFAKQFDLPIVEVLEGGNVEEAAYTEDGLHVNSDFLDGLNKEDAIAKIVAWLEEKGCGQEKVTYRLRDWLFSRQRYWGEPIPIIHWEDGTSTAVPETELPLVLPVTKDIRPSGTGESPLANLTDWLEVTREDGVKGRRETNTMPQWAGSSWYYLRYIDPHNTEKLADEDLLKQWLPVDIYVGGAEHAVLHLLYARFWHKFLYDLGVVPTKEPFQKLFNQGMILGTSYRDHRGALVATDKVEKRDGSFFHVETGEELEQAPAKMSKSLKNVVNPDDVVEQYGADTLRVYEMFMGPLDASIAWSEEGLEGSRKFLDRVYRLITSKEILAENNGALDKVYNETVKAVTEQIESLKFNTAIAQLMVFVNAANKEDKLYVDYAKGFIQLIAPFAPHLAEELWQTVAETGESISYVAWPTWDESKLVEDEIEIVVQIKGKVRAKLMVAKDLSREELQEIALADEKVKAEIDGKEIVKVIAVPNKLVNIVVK
Method in brief: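 Aminoacylation at 37°C, started with 4 mM ATP. Point mutants were made by site-directed mutagenesis. The MmLinker chimera has CP1 Lys226–Thr411 replaced by a nonapeptide. Means of three independent experiments.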

[1] = target: T2, S. pneumoniae LeuRS (SpLeuRS) (Streptococcus pneumoniae serotype 4, UniProt Q97SS0); test: Aminoacylation inhibition
T2 sequence (Q97SS0 1-833): T1 sequence (Q97SS0 1-833 T252R) with R252T
Method in brief: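 Aminoacylation at 37°C with [3H]leucine, started with 4 mM ATP, in Tris-HCl pH 7.5 buffer. Each LeuRS was used at equal activity, i.e. forming 10 pmol Leu-tRNALeu in 5 min. At least six test-compound concentrations were tested. IC50 was taken from a fitted dose-response curve, as the mean of at least two independent experiments.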

SpLeuRS = target: T3, SpLeuRS (Streptococcus pneumoniae serotype 4, UniProt Q97SS0); test: ATP-PPi exchange; conditions: 200 μM ZCL039
T3 sequence (Q97SS0 1-833): T1 sequence (Q97SS0 1-833 T252R) with R252T
Method in brief: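 Leucine activation (ATP-PPi exchange) at 37°C with 10 nM N-His6 SpLeuRS, expressed in E. coli BL21(DE3) and Ni-NTA purified. Run with or without test compound in DMSO. The [32P]ATP formed was separated and counted. Means of three independent experiments.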

OB1OCc2ccc(C(O)c3ccccc3)cc21 (stereo not drawn) [ZCL039, [6-(1-phenyl-1-hydroxylmethyl)]-1,3-dihydro-1-hydroxy-2,1-benzoxaborole]
Effect on synthetic activity of T252R mutant (SpLeuRS T252R): did not affect
IC50 [1]: 1720 ± 50 nM
Effect on PPi exchange activity of SpLeuRS (SpLeuRS): not affected

Source: paper PMC3747510 (Scientific Reports, 2013)
